In ChEMBL document CHEMBL1140929, “Synthesis and evaluation of 18F-labeled 2-phenylbenzothiazoles as positron emission tomography imaging agents for amyloid plaques in Alzheimer's disease” (J Med Chem, 2009):
Each block holds one molecule with its values, some of them ahead of it.

Legend:
Lung [1] = test: Biodistribution in NMRI mouse lung assessed per gram of tissue at 3.7 MBq/mL, iv after 60 mins by gamma counting; assay type: ADME, organism-based; details: in vivo, 1 h
Method in brief: (§1)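 Male NMRI mice (30-40 g) anaesthetised with 0.1 mL ip Hypnorm (fentanyl citrate 63 µg/mL, fluanisone 2 mg/mL). Each received 0.1 mL of HPLC-purified 18F tracer, diluted in 0.9% NaCl to 3.7 MBq/mL (ethanol ≤10%, THF ≤0.02%), via tail vein. Killed by decapitation at 2 or 60 min; blood and organs weighed and γ-counted. Background-corrected, expressed as %ID or %ID/g.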

Lung [2] = test: Biodistribution in NMRI mouse lung at 3.7 MBq/mL, iv after 60 mins by gamma counting; assay type: ADME, organism-based; details: in vivo, 1 h; method in brief: as §1
[3] = Biodistribution in NMRI mouse spleen/pancreas assessed per gram of tissue at 3.7 MBq/mL, iv after 2 mins by gamma counting; assay type: ADME, organism-based; details: in vivo; method in brief: as §1
Blood [4] = test: Biodistribution in NMRI mouse blood at 3.7 MBq/mL, iv after 60 mins by gamma counting; assay type: ADME, organism-based; details: in vivo, 1 h; method in brief: as §1
[5] = Biodistribution in NMRI mouse cerebrum assessed per gram of tissue at 3.7 MBq/mL, iv after 2 mins by gamma counting; assay type: ADME, organism-based; details: in vivo; method in brief: as §1
[6] = Biodistribution in NMRI mouse urine at 3.7 MBq/mL, iv after 2 mins by gamma counting; assay type: ADME, organism-based; details: in vivo; method in brief: as §1
Heart [7] = test: Biodistribution in NMRI mouse heart at 3.7 MBq/mL, iv after 60 mins by gamma counting; assay type: ADME, organism-based; details: in vivo, 1 h; method in brief: as §1
Intestine [8] = test: Biodistribution in NMRI mouse intestine at 3.7 MBq/mL, iv after 60 mins by gamma counting; assay type: ADME, organism-based; details: in vivo, 1 h; method in brief: as §1
Kidney [9] = test: Biodistribution in NMRI mouse kidney at 3.7 MBq/mL, iv after 60 mins by gamma counting; assay type: ADME, organism-based; details: in vivo, 1 h; method in brief: as §1
Cerebellum [10] = test: Biodistribution in NMRI mouse cerebellum at 3.7 MBq/mL, iv after 2 mins by gamma counting; assay type: ADME, organism-based; details: in vivo; method in brief: as §1
Liver [11] = test: Biodistribution in NMRI mouse liver at 3.7 MBq/mL, iv after 60 mins by gamma counting; assay type: ADME, organism-based; details: in vivo, 1 h; method in brief: as §1
Kidney [12] = test: Biodistribution in NMRI mouse kidney assessed per gram of tissue at 3.7 MBq/mL, iv after 60 mins by gamma counting; assay type: ADME, organism-based; details: in vivo, 1 h; method in brief: as §1
Liver [13] = test: Biodistribution in NMRI mouse liver at 3.7 MBq/mL, iv after 2 mins by gamma counting; assay type: ADME, organism-based; details: in vivo; method in brief: as §1
[14] = Biodistribution in NMRI mouse cerebrum at 3.7 MBq/mL, iv after 60 mins by gamma counting; assay type: ADME, organism-based; details: in vivo, 1 h; method in brief: as §1
[15] = Biodistribution in NMRI mouse spleen/pancreas at 3.7 MBq/mL, iv after 60 mins by gamma counting; assay type: ADME, organism-based; details: in vivo, 1 h; method in brief: as §1
Lung [16] = test: Biodistribution in NMRI mouse lung assessed per gram of tissue at 3.7 MBq/mL, iv after 2 mins by gamma counting; assay type: ADME, organism-based; details: in vivo; method in brief: as §1
[17] = Biodistribution in NMRI mouse spleen/pancreas at 3.7 MBq/mL, iv after 2 mins by gamma counting; assay type: ADME, organism-based; details: in vivo; method in brief: as §1
Liver [18] = test: Biodistribution in NMRI mouse liver assessed per gram of tissue at 3.7 MBq/mL, iv after 60 mins by gamma counting; assay type: ADME, organism-based; details: in vivo, 1 h; method in brief: as §1
Intestine [19] = test: Biodistribution in NMRI mouse intestine at 3.7 MBq/mL, iv after 2 mins by gamma counting; assay type: ADME, organism-based; details: in vivo; method in brief: as §1
Lung [20] = test: Biodistribution in NMRI mouse lung at 3.7 MBq/mL, iv after 2 mins by gamma counting; assay type: ADME, organism-based; details: in vivo
Stomach [21] = test: Biodistribution in NMRI mouse stomach at 3.7 MBq/mL, iv after 60 mins by gamma counting; assay type: ADME, organism-based; details: in vivo, 1 h; method in brief: as §1
Cerebellum [22] = test: Biodistribution in NMRI mouse cerebellum assessed per gram of tissue at 3.7 MBq/mL, iv after 2 mins by gamma counting; assay type: ADME, organism-based; details: in vivo; method in brief: as §1
[23] = Biodistribution in NMRI mouse cerebrum assessed per gram of tissue at 3.7 MBq/mL, iv after 60 mins by gamma counting; assay type: ADME, organism-based; details: in vivo, 1 h; method in brief: as §1
Cerebellum [24] = test: Biodistribution in NMRI mouse cerebellum at 3.7 MBq/mL, iv after 60 mins by gamma counting; assay type: ADME, organism-based; details: in vivo, 1 h; method in brief: as §1
Blood [25] = test: Biodistribution in NMRI mouse blood assessed per gram of tissue at 3.7 MBq/mL, iv after 2 mins by gamma counting; assay type: ADME, organism-based; details: in vivo; method in brief: as §1
Blood [26] = test: Biodistribution in NMRI mouse blood at 3.7 MBq/mL, iv after 2 mins by gamma counting; assay type: ADME, organism-based; details: in vivo; method in brief: as §1
Kidney [27] = test: Biodistribution in NMRI mouse kidney assessed per gram of tissue at 3.7 MBq/mL, iv after 2 mins by gamma counting; assay type: ADME, organism-based; details: in vivo; method in brief: as §1
Heart [28] = test: Biodistribution in NMRI mouse heart at 3.7 MBq/mL, iv after 2 mins by gamma counting; assay type: ADME, organism-based; details: in vivo; method in brief: as §1
Heart [29] = test: Biodistribution in NMRI mouse heart assessed per gram of tissue at 3.7 MBq/mL, iv after 2 mins by gamma counting; assay type: ADME, organism-based; details: in vivo; method in brief: as §1
Cerebellum [30] = test: Biodistribution in NMRI mouse cerebellum assessed per gram of tissue at 3.7 MBq/mL, iv after 60 mins by gamma counting; assay type: ADME, organism-based; details: in vivo, 1 h; method in brief: as §1
Blood [31] = test: Biodistribution in NMRI mouse blood assessed per gram of tissue at 3.7 MBq/mL, iv after 60 mins by gamma counting; assay type: ADME, organism-based; details: in vivo, 1 h; method in brief: as §1
Liver [32] = test: Biodistribution in NMRI mouse liver assessed per gram of tissue at 3.7 MBq/mL, iv after 2 mins by gamma counting; assay type: ADME, organism-based; details: in vivo; method in brief: as §1
Stomach [33] = test: Biodistribution in NMRI mouse stomach at 3.7 MBq/mL, iv after 2 mins by gamma counting; assay type: ADME, organism-based; details: in vivo; method in brief: as §1
Heart [34] = test: Biodistribution in NMRI mouse heart assessed per gram of tissue at 3.7 MBq/mL, iv after 60 mins by gamma counting; assay type: ADME, organism-based; details: in vivo, 1 h; method in brief: as §1
[35] = Biodistribution in NMRI mouse spleen/pancreas assessed per gram of tissue at 3.7 MBq/mL, iv after 60 mins by gamma counting; assay type: ADME, organism-based; details: in vivo, 1 h; method in brief: as §1
[36] = Biodistribution in NMRI mouse urine at 3.7 MBq/mL, iv after 60 mins by gamma counting; assay type: ADME, organism-based; details: in vivo, 1 h; method in brief: as §1
[37] = Biodistribution in NMRI mouse cerebrum at 3.7 MBq/mL, iv after 2 mins by gamma counting; assay type: ADME, organism-based; details: in vivo; method in brief: as §1
[38] = target: Amyloid-beta precursor protein (Homo sapiens, UniProt P05067); test: Displacement of [125I]IMPY from beta-amyloid plaques in Alzheimer's disease patient brain homogenate; assay type: tissue-based
Sequence of Amyloid-beta precursor protein (P05067 whole entry): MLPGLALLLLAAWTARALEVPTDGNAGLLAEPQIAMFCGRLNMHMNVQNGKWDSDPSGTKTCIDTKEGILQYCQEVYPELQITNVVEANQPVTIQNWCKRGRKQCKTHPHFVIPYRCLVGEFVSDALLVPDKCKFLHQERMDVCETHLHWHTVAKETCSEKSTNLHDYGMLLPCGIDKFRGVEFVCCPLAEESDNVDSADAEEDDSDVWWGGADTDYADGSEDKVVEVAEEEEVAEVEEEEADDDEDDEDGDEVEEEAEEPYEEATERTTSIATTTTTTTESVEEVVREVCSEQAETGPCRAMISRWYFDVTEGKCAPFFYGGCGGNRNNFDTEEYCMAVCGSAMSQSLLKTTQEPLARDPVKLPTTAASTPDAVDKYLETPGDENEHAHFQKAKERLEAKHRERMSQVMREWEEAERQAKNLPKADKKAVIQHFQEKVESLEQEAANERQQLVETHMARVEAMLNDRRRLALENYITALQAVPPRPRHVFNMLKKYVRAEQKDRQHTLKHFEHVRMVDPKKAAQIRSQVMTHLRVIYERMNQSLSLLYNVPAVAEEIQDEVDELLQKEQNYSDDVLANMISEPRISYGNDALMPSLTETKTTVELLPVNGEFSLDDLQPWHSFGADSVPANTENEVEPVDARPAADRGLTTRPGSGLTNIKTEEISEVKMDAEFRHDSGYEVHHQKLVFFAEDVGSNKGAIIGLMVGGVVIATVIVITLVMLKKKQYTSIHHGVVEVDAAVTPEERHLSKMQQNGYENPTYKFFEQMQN

Drug uptake (Lung [1]): 1.3 % ID/g
Drug uptake (Lung [2]): 0.3 %ID
Drug uptake [3]: 4 % ID/g
Drug uptake (Blood [4]): 2.8 %ID
Drug uptake [5]: 5.33 % ID/g
Drug uptake [6]: 0.2 %ID
Drug uptake (Heart [7]): 0.1 %ID
Drug uptake (Intestine [8]): 19.3 %ID
Drug uptake (Kidney [9]): 2.3 %ID
Drug uptake (Cerebellum [10]): 0.42 %ID
Drug uptake (Liver [11]): 51.8 %ID
Drug uptake (Kidney [12]): 3.6 % ID/g
Drug uptake (Liver [13]): 24.8 %ID
Drug uptake [14]: 0.07 %ID
Drug uptake [15]: 0.1 %ID
Drug uptake (Lung [16]): 14.4 % ID/g
Drug uptake [17]: 1.3 %ID
Drug uptake (Liver [18]): 24.6 % ID/g
Drug uptake (Intestine [19]): 8.9 %ID
Drug uptake (Lung [20]): 3.6 %ID
Drug uptake (Stomach [21]): 1.1 %ID
Drug uptake (Cerebellum [22]): 5.99 % ID/g
Drug uptake [23]: 0.27 % ID/g
Drug uptake (Cerebellum [24]): 0.04 %ID
Drug uptake (Blood [25]): 2.2 % ID/g
Drug uptake (Blood [26]): 5.7 %ID
Drug uptake (Kidney [27]): 9.3 % ID/g
Drug uptake (Heart [28]): 0.9 %ID
Drug uptake (Heart [29]): 5.4 % ID/g
Drug uptake (Cerebellum [30]): 0.39 % ID/g
Drug uptake (Blood [31]): 1.1 % ID/g
Drug uptake (Liver [32]): 12 % ID/g
Drug uptake (Stomach [33]): 1.3 %ID
Drug uptake (Heart [34]): 0.5 % ID/g
Drug uptake [35]: 0.4 % ID/g
Drug uptake [36]: 5.8 %ID
Drug uptake [37]: 1.62 %ID
Structure (SMILES): Cc1ccc2nc(-c3ccc([18F])cc3)sc2c1

Ki [38]: 2.2 nM
Structure (SMILES): COc1ccc2nc(-c3ccc(F)cc3)sc2c1

Ki [38]: 22.5 nM
Structure (SMILES): Oc1ccc2nc(-c3ccc(F)cc3)sc2c1

Ki [38]: 776 nM
Structure (SMILES): Oc1cc(O)c2sc(-c3ccc(F)cc3)nc2c1
